Laboratory results reported in ChEMBL document CHEMBL3091321, “Design, synthesis and cytotoxicity of novel 3'-N-alkoxycarbonyl docetaxel analogs” (Bioorg Med Chem Lett, 2013).

Experiments:
A549 [1] = test: Cytotoxicity against human A549 cells after 48 hrs by MTT assay; format: functional, cell-based; details: A549, 48 h
Outline: (§1)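 Cells were exposed to drug for 48 h at seven ten-fold dilutions down to 0.1 nM. MTT in RPMI-1640 was then added for a further 4 h at 37 °C. Formazan was dissolved in DMSO and absorbance read at 570 nm after 5 min. Each run was done in triplicate. IC₅₀ is given as mean ± SD of three independent experiments.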

SK-OV-3 = test: Cytotoxicity against human SKOV3 cells after 48 hrs by MTT assay; format: functional, cell-based; details: SK-OV-3, 48 h; outline: as §1
A549 [2] = test: Ratio of taxol IC50 to compound IC50 for human A549 cells; format: functional
A549 [3] = test: Ratio of docetaxel IC50 to compound IC50 for human A549 cells; format: functional

Compound	IC50 (A549 [1])	IC50 (SK-OV-3)	Ratio IC50 (A549 [2])	Ratio IC50 (A549 [3])
CC(=O)O[C@@]12CO[C@@H]1C[C@H](O)[C@@]1(C)C(=O)[C@H](O)C3=C(C)[C@@H](OC(=O)[C@H](O)[C@@H](NC(=O)O[C@H](C)C(C)C)c4ccccc4)C[C@@](O)([C@@H](OC(=O)c4ccccc4)[C@H]21)C3(C)C	35 nM	13 nM		
CC(=O)O[C@@]12CO[C@@H]1C[C@H](O)[C@@]1(C)C(=O)[C@H](O)C3=C(C)[C@@H](OC(=O)[C@H](O)[C@@H](NC(=O)O[C@@H](C)C(C)C)c4ccccc4)C[C@@](O)([C@@H](OC(=O)c4ccccc4)[C@H]21)C3(C)C	60 nM	17 nM		
CC[C@@H](C)OC(=O)N[C@@H](c1ccccc1)[C@@H](O)C(=O)O[C@H]1C[C@@]2(O)[C@@H](OC(=O)c3ccccc3)[C@@H]3[C@]4(OC(C)=O)CO[C@@H]4C[C@H](O)[C@@]3(C)C(=O)[C@H](O)C(=C1C)C2(C)C	18 nM	13 nM		
CC[C@H](C)OC(=O)N[C@@H](c1ccccc1)[C@@H](O)C(=O)O[C@H]1C[C@@]2(O)[C@@H](OC(=O)c3ccccc3)[C@@H]3[C@]4(OC(C)=O)CO[C@@H]4C[C@H](O)[C@@]3(C)C(=O)[C@H](O)C(=C1C)C2(C)C	40 nM	27 nM		
CCC(C)(C)OC(=O)N[C@@H](c1ccccc1)[C@@H](O)C(=O)O[C@H]1C[C@@]2(O)[C@@H](OC(=O)c3ccccc3)[C@@H]3[C@]4(OC(C)=O)CO[C@@H]4C[C@H](O)[C@@]3(C)C(=O)[C@H](O)C(=C1C)C2(C)C	13 nM	5.9 nM	>65	>65
CCCC(C)(C)OC(=O)N[C@@H](c1ccccc1)[C@@H](O)C(=O)O[C@H]1C[C@@]2(O)[C@@H](OC(=O)c3ccccc3)[C@@H]3[C@]4(OC(C)=O)CO[C@@H]4C[C@H](O)[C@@]3(C)C(=O)[C@H](O)C(=C1C)C2(C)C	10 nM	2.9 nM	>65	>65
CC(=O)O[C@@]12CO[C@@H]1C[C@H](O)[C@@]1(C)C(=O)[C@H](O)C3=C(C)[C@@H](OC(=O)[C@H](O)[C@@H](NC(=O)OC(C)(C)C(C)C)c4ccccc4)C[C@@](O)([C@@H](OC(=O)c4ccccc4)[C@H]21)C3(C)C	12 nM	2.7 nM	>65	>65
CC(=O)O[C@@]12CO[C@@H]1C[C@H](O)[C@@]1(C)C(=O)[C@H](O)C3=C(C)[C@@H](OC(=O)[C@H](O)[C@@H](NC(=O)OC(C)(C)CF)c4ccccc4)C[C@@](O)([C@@H](OC(=O)c4ccccc4)[C@H]21)C3(C)C	140 nM			
CC(=O)O[C@@]12CO[C@@H]1C[C@H](O)[C@@]1(C)C(=O)[C@H](O)C3=C(C)[C@@H](OC(=O)[C@H](O)[C@@H](NC(=O)OC(C)C(C)C)c4ccccc4)C[C@@](O)([C@@H](OC(=O)c4ccccc4)[C@H]21)C3(C)C (mixture of isomers)	47 nM	16 nM		
CCC(C)OC(=O)N[C@@H](c1ccccc1)[C@@H](O)C(=O)O[C@H]1C[C@@]2(O)[C@@H](OC(=O)c3ccccc3)[C@@H]3[C@]4(OC(C)=O)CO[C@@H]4C[C@H](O)[C@@]3(C)C(=O)[C@H](O)C(=C1C)C2(C)C (mixture of isomers)	30 nM	22 nM		
CC(=O)O[C@@]12CO[C@@H]1C[C@H](O)[C@@]1(C)C(=O)[C@H](O)C3=C(C)[C@@H](OC(=O)[C@H](O)[C@@H](NC(=O)OC(C)(C)C)c4ccccc4)C[C@@](O)([C@@H](OC(=O)c4ccccc4)[C@H]21)C3(C)C [DOCETAXEL]	850 nM	5 nM		
CC(=O)O[C@H]1C(=O)[C@@]2(C)[C@H]([C@H](OC(=O)c3ccccc3)[C@]3(O)C[C@H](OC(=O)[C@H](O)[C@@H](NC(=O)c4ccccc4)c4ccccc4)C(C)=C1C3(C)C)[C@]1(OC(C)=O)CO[C@@H]1C[C@@H]2O [PACLITAXEL]	930 nM	35 nM		
